The values that follow come from PubChem BioAssay.

The structures appear in SMILES notation. Activity calls are given as the source filed them. Cut-off read from the data, not from the text of the source, unless noted: active = inhibition above about 30%; inactive = the rest.

A short description of assay [1]: Her2 expression decrease, cell viability multiplex – SKBR3 breast tumor cells, AlphaScreen, ATP viability, primary screen (AID 461;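 active = Her2 level under about 52% in both replicate screens, with viability over 70% of control, limit read from the data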;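 for Her2 level: lower value means less Her2 protein in the cells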;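 for viability: percent of carrier control wells set as 100% viability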). The conditions noted are these: SKBR3 Her2 protein level, 18-24 h, measured here: SKBR3 viability, ATP luminescence, at 10 µM.
Assay [2] addresses Receptor tyrosine-protein kinase erbB-2 (Homo sapiens) (UniProt P04626). Described as above. As to conditions: 18-24 h, at 10 µM, stronger effect = lower value.
A short description of assay [3]: reduced viability of SK-BR-3 breast cancer cells – cell-based, 24 h, human, pilot screen (AID 572;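 active = viability at or below 10% of carrier control in both of two separate runs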;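 note: compound exposure lasted between 18 and 24 h rather than exactly 24 h; 100% = carrier-treated control wells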). As to conditions: SK-BR-3 viability, CellTiter-Glo luminescence, at 10 µM, stronger effect = lower value. (In general: ATP-based viability assays read luminescence as a measure of living cells.)
Assay [4] in a line: HUVEC growth inhibition – cell-based, human, primary screen (AID 575;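 active = viability at or below 30% in both replicate assays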;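 note: 100% = median of untreated cell wells with 0.1% DMSO on each plate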). The conditions noted are these: HUVEC proliferation, CellTiter-Glo luminescence, 72 h; at 10 µM; stronger effect = lower value. In short, it runs like this:
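Timing: 72 h treatment at 37 °C; material: HUVEC primary cells; technique: CellTiter-Glo luminescence measuring cellular ATP; controls: vehicle and MePR control wells; measure: percent of median DMSO-control luminescence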

Assay [5] can be described thus: H69AR cell proliferation blockers – human, duplicate replicates, primary screen (AID 580;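 active = viability at or under a set limit in both replicates, limit being median viability minus 3 SD, cut at about 48% in these data, passing the limit was not always enough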;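 note: 100% = mean luminescence of untreated wells and 0% = no signal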). The conditions noted are these: H69AR lung tumor cells viability, ATP luminescence, 72 h; at 10 µM; stronger effect = lower value.
Assay [6] is described as follows: MRP1 drug-resistance reversers in H69AR cells – cell-based, doxorubicin co-treatment, pilot screen (AID 601;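 active = viability loss from added drug above about 55%, and viability with drug at most 40%, in both replicates, limit read from the data, passing the limit was not always enough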). The conditions noted are these: CellTiter-Glo, 72 h, at 10 µM; for differential viability (reversal): stronger effect = higher value.
Assay [7] is described as follows: yeast transport mutant growth inhibition pilot in 384-well plates, post-Golgi transport modulator project (AID 636; in the data active = inhibition above about 31%). As to conditions: absorbance 615 nm, about 18 h, stronger effect = higher value.
A short description of assay [8]: growth suppression of yeast trafficking mutant, preliminary HTS, modulators of trafficking downstream of Golgi apparatus project, 1536-format plate, OD 615 nm (AID 637). The conditions noted are these: yeast transport mutant growth, absorbance 615 nm, 18 h; stronger effect = higher value.
Where [9] appears, read: H69AR cells + 2 uM doxorubicin, measured here: viability with 2 uM doxorubicin, stronger effect = lower value.
The mark [10] stands for this setting: H69AR cells, compound alone cytotoxicity.

Receptor tyrosine-protein kinase erbB-2 (Homo sapiens), sequence (P04626 whole entry, looked up): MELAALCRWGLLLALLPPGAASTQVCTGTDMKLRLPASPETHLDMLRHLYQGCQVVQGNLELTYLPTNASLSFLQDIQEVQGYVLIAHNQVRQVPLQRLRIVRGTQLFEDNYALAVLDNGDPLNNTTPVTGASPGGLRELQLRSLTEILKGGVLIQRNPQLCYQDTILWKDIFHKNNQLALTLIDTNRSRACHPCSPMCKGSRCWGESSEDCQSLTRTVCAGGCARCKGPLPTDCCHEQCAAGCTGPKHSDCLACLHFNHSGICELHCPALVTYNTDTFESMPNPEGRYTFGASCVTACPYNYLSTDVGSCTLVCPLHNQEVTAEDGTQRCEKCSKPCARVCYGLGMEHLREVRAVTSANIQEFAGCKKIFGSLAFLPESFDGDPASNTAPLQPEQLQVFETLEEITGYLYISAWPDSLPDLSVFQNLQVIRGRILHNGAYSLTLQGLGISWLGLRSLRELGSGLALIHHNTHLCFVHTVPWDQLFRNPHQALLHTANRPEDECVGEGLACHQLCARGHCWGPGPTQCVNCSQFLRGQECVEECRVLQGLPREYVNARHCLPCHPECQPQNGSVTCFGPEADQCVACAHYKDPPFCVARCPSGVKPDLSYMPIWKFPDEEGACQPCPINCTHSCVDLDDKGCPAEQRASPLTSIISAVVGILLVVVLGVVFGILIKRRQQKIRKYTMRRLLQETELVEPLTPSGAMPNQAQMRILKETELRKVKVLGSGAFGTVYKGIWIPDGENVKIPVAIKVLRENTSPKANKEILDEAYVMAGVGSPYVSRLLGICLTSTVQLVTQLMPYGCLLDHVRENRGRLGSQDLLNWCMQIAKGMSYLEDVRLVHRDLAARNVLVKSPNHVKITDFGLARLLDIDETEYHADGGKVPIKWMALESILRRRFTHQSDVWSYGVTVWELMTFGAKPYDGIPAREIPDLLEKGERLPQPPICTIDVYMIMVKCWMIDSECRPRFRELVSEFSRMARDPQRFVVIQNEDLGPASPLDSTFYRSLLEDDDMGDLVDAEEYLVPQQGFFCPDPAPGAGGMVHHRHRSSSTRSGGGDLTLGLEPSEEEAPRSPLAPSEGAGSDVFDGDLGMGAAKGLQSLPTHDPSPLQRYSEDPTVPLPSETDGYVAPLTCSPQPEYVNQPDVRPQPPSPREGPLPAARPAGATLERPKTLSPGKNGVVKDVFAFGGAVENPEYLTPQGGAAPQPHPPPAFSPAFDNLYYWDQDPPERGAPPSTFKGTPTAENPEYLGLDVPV

For the molecule `O=C1CCCC2=C1C(c1ccc(Br)cc1)c1c([nH]c(=S)[nH]c1=O)N2` (stereo not given), the viability in assay [1] was 84%; in assay [3], 84% (inactive); in assay [4], 99.3% (inactive); in assay [5] it was 91.7% (inactive); in assay [6] (setting [9]) it was 85.1%; in assay [6] (setting [10]), 91.7%. Besides, in assay [2], the Her2 level was 112% (inactive). In assay [6] (H69AR cells + 2 uM doxorubicin), the differential viability (reversal) was 6.69% (inactive). Also, the values for the inhibition in assay [7] and in assay [8] were -4.47% (inactive) and 8.67% (inactive), respectively.

Regarding `CC(=O)C1=C(O)C(=O)N(c2ccc(C(=O)O)cc2)C1c1ccccc1` (stereo not given), the viability is 107% in assay [1]; 107% (inactive) in assay [3]; 117% (inactive) in assay [4]; 102% (inactive) in assay [5]; 95.7% in assay [6] (setting [9]); 102% in assay [6] (setting [10]). Further, in assay [2], the Her2 level was 89% (inactive). The differential viability (reversal) in assay [6] (H69AR cells + 2 uM doxorubicin) was 5.88% (inactive). Moreover, the inhibition is -0.66% (inactive) in assay [7] and 1.8% (inactive) in assay [8].

As for `CCOc1ccc(C2C=C(c3ccc(F)cc3)Nc3ncnn32)cc1` (stereo not given), the viability in assay [1] was 91.5%; in assay [3], 91.5% (inactive); in assay [4], 81.2% (inactive); in assay [5], 82.2% (inactive); in assay [6] (setting [9]) it was 79.1%; in assay [6] (setting [10]) it was 82.2%. Besides, the Her2 level in assay [2] was 87% (inactive). The differential viability (reversal) in assay [6] (H69AR cells + 2 uM doxorubicin) was 3.07% (inactive). For the same molecule, the values for the inhibition in assay [7] and in assay [8] were -4.42% (inactive) and 9.34% (inactive), respectively.

Take `COc1ccc(CN2C(=O)c3cccnc3C2Nc2cc(Cl)ccc2OC)cc1` (stereo not given): the viability was 84.5% in assay [1]; 84.5% (inactive) in assay [3]; 85% (inactive) in assay [4]; 93.2% (inactive) in assay [5]; 92.5% in assay [6] (setting [9]); 93.2% in assay [6] (setting [10]). Moreover, the Her2 level in assay [2] was 110% (inactive). The differential viability (reversal) in assay [6] (H69AR cells + 2 uM doxorubicin) was 0.7% (inactive). Also, the inhibition in assay [7] is 2.67% (inactive); in assay [8], -1.8% (inactive).

For `Nc1cc(CN2C(=O)c3ccccc3C2=O)cc(Cl)c1O`, the viability in assay [1] is 102%; in assay [3], 102% (inactive); in assay [4] it was 75.1% (inactive); in assay [5], 108% (inactive); in assay [6] (setting [9]), 79.2%; in assay [6] (setting [10]) it was 108%. Besides, the Her2 level in assay [2] was 91.5% (inactive). The differential viability (reversal) in assay [6] (H69AR cells + 2 uM doxorubicin) was 29% (inactive). Also, the results for the inhibition in assay [7] and in assay [8] were -5.41% (inactive) and -1.64% (inactive), respectively.

For `COc1ccc(NS(=O)(=O)c2c(C)[nH]c(=O)[nH]c2=O)c(OC)c1`, the viability is 88.5% in assay [1]; 88.5% (inactive) in assay [3]; 97.9% (inactive) in assay [4]; 90.8% (inactive) in assay [5]; 89.5% in assay [6] (setting [9]); 90.8% in assay [6] (setting [10]). Moreover, the Her2 level in assay [2] was 91% (inactive). In addition, in assay [6] (H69AR cells + 2 uM doxorubicin), the differential viability (reversal) was 1.25% (inactive). Also, the values for the inhibition in assay [7] and in assay [8] were -0.39% (inactive) and -4% (inactive), respectively.

Regarding `CCOC(=O)c1[nH]c2ccccc2c1NC(=O)CCN1CCN(C(=O)OCC)CC1`, the viability in assay [1] was 110%; in assay [3] it was 110% (inactive); in assay [4], 81.4% (inactive); in assay [5], 96.8% (inactive); in assay [6] (setting [9]) it was 77.7%; in assay [6] (setting [10]), 96.8%. Also, the Her2 level in assay [2] is 89.5% (inactive). Also, the differential viability (reversal) in assay [6] (H69AR cells + 2 uM doxorubicin) was 19.1% (inactive). In addition, the figures for the inhibition in assay [7] and in assay [8] were 1.84% (inactive) and -1.94% (inactive), respectively.

On to `Cc1cc(C)n(-c2nc3nonc3nc2-n2nc(C)cc2C)n1`, for which the viability is 91.5% in assay [1]; 91.5% (inactive) in assay [3]; 83.3% (inactive) in assay [4]; 105% (inactive) in assay [5]; 90.3% in assay [6] (setting [9]); 105% in assay [6] (setting [10]). In addition, the Her2 level in assay [2] is 83% (inactive). The differential viability (reversal) in assay [6] (H69AR cells + 2 uM doxorubicin) is 14.7% (inactive). The inhibition in assay [7] is -2.5% (inactive); in assay [8], -3.17% (inactive).

`COc1ccc(-c2onc(C)c2-c2ccccc2)c(O)c1`: the viability in assay [1] is 99.5%; in assay [3], 99.5% (inactive); in assay [4] it was 79.6% (inactive); in assay [5], 18.5% (active); in assay [6] (setting [9]), 62.9%; in assay [6] (setting [10]), 18.5%. Besides, the Her2 level in assay [2] is 73% (inactive). In addition, the differential viability (reversal) in assay [6] (H69AR cells + 2 uM doxorubicin) was -44.4% (inactive). Also, the inhibition is -4.53% (inactive) in assay [7] and 0.32% (inactive) in assay [8].

With `Cc1nn(-c2ccc(F)cc2)c(C)c1NS(=O)(=O)c1ccc(Cl)cc1`, the viability in assay [1] was 106%; in assay [3], 106% (inactive); in assay [4], 90.9% (inactive); in assay [5], 77% (inactive); in assay [6] (setting [9]) it was 82.2%; in assay [6] (setting [10]) it was 77%. In assay [2], the Her2 level is 85% (inactive). In assay [6] (H69AR cells + 2 uM doxorubicin), the differential viability (reversal) is -5.18% (inactive). Further, the inhibition in assay [7] was -8.27% (inactive); in assay [8], -2.79% (inactive).

With `CN(CC(=O)Nc1nccs1)S(=O)(=O)c1ccc(F)cc1`, the viability in assay [1] is 82%; in assay [3], 82% (inactive); in assay [4], 92.1% (inactive); in assay [5] it was 95.2% (inactive); in assay [6] (setting [9]) it was 103%; in assay [6] (setting [10]) it was 95.2%. Besides, the Her2 level in assay [2] is 114% (inactive). Further, in assay [6] (H69AR cells + 2 uM doxorubicin), the differential viability (reversal) is -7.69% (inactive). Moreover, the inhibition in assay [7] is 0.78% (inactive); in assay [8], -4.75% (inactive).

Turning to `Cc1[nH]c2ccccc2c(=O)c1CN(C)Cc1ccccc1`, the viability in assay [1] was 92.5%; in assay [3], 92.5% (inactive); in assay [4] it was 100% (inactive); in assay [5], 91.8% (inactive); in assay [6] (setting [9]) it was 89.3%; in assay [6] (setting [10]) it was 91.8%. In addition, the Her2 level in assay [2] was 95% (inactive). Moreover, the differential viability (reversal) in assay [6] (H69AR cells + 2 uM doxorubicin) was 2.49% (inactive). The inhibition was -4.21% (inactive) in assay [7] and -0.98% (inactive) in assay [8].

For `CCN(CC)c1ccc(NC(=O)c2cncc(Br)c2)cc1`, the viability was 97.5% in assay [1]; 97.5% (inactive) in assay [3]; 76.2% (inactive) in assay [4]; 79.9% (inactive) in assay [5]; 105% in assay [6] (setting [9]); 79.9% in assay [6] (setting [10]). For the same molecule, in assay [2], the Her2 level is 91% (inactive). Besides, the differential viability (reversal) in assay [6] (H69AR cells + 2 uM doxorubicin) was -25.4% (inactive). The inhibition in assay [7] is -4.47% (inactive); in assay [8] it was 3.77% (inactive).

As to `CCOc1ccc(Cl)cc1S(=O)(=O)N1CCCC1`, the viability was 100% in assay [1]; 100% (inactive) in assay [3]; 101% (inactive) in assay [4]; 88.8% (inactive) in assay [5]; 94.5% in assay [6] (setting [9]); 88.8% in assay [6] (setting [10]). Further, in assay [2], the Her2 level was 94.5% (inactive). Also, the differential viability (reversal) in assay [6] (H69AR cells + 2 uM doxorubicin) was -5.74% (inactive). The inhibition in assay [7] was -4.34% (inactive); in assay [8] it was -1.11% (inactive).

As for `C1CCC2=NCCCN2CC1`, the viability was 122% in assay [1]; 122% (inactive) in assay [3]; 100% (inactive) in assay [4]; 107% (inactive) in assay [5]; 98.4% in assay [6] (setting [9]); 107% in assay [6] (setting [10]). Further, the Her2 level in assay [2] was 87.5% (inactive). Further, the differential viability (reversal) in assay [6] (H69AR cells + 2 uM doxorubicin) was 8.22% (inactive). In addition, the inhibition in assay [7] is -7.33% (inactive); in assay [8], -1.9% (inactive).

By viability is commonly meant a read-out of living cells in per cent, often relative to untreated cells. As a reminder, the inhibition is the relative decrease from the control value, in per cent.
